The record followed here is ChEMBL document CHEMBL2086327, “A click chemistry approach to pleuromutilin derivatives, part 2: conjugates with acyclic nucleosides and their ribosomal binding and antibacterial activity” (2012).

Test [1] relates to Nucleic Acid. Briefly: Binding affinity to Escherichia coli 23S rRNA U2506 assessed as degree of protection against CMCT at 50 uM by Chemical footprinting analysis relative to control. The test is classed as nucleic-acid assay. In outline:
(§1)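 Ribosomes came from E. coli MRE600 grown in LB, lysed and purified on sucrose gradients. They were incubated with drug at 5 or 50 μM and then modified with CMCT. Read-out was primer extension with a Cy5-labeled primer, gel electrophoresis and laser scanning. Band intensity with drug is given relative to no-drug control, after subtracting background from unmodified samples (1.00 = no protection, 0 = full protection). Values are means of at least two experiments.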

Test [2] deals with Listeria innocua. Briefly: Antibacterial activity against Listeria innocua after 24 hrs by microtitre plate reader. The format is functional. In outline: (§2)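 Microtiter broth dilution. Media: E. coli AS19 in LB; B. subtilis 168 in 25% BHI/75% LB/0.05% Tween; L. innocua in 50% BHI/50% LB. Overnight cultures started from single colonies were diluted to OD450 0.01 and mixed 1:1 with 2-fold drug dilutions (0.125–32 μg/mL). Growth was read as OD450. MIC is the lowest concentration giving complete growth inhibition (E. coli read at 24 h).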

The subject of test [3] is Nucleic Acid. Description: Binding affinity to Escherichia coli 23S rRNA U2585 assessed as degree of protection against CMCT at 5 uM by Chemical footprinting analysis relative to control. The test is classed as nucleic-acid assay. A digest of the protocol:
as §1

In test [4] the test system is Escherichia coli. Briefly: Antibacterial activity against Escherichia coli AS19 after 24 hrs by microtitre plate reader. The note with it: AS19, 24 h. The format is functional. In outline:
as §2

In test [5] the test system is Nucleic Acid. Briefly: Binding affinity to Escherichia coli 23S rRNA U2585 assessed as degree of protection against CMCT at 50 uM by Chemical footprinting analysis relative to control. The format is nucleic-acid assay. A digest of the protocol: as §1
Test [6] relates to Nucleic Acid. Description: Binding affinity to Escherichia coli 23S rRNA U2506 assessed as degree of protection against CMCT at 5 uM by Chemical footprinting analysis relative to control. The format is nucleic-acid assay. A digest of the protocol:
as §1

Test [7] relates to Bacillus subtilis. Briefly: Antibacterial activity against Bacillus subtilis 168 after 12 hrs by microtitre plate reader. The test is classed as functional. The note with it: Bacillus subtilis, 168, 12 h. In outline:
as §2

Structures are written as SMILES. ≈ marks a conversion by molar mass, not a printed value. Where only a bound is given, the exact number is not on record here.

Take `C=C[C@]1(C)C[C@@H](OC(=O)CO)[C@]2(C)[C@H](C)CC[C@]3(CCC(=O)[C@@H]32)[C@@H](C)[C@@H]1O` [PLEUROMUTILIN]: the Ratio in test [1] came out at 0.08; in test [3] it was 0.89; in test [5], 0.8; in test [6] it was 0.28. In addition, the results for the MIC in test [2], in test [4] and in test [7] were over 32 mg/L, 1 mg/L (≈ 2.64 µM) and 32 mg/L (≈ 84.5 µM), respectively.
With `C=C[C@]1(C)C[C@@H](OC(=O)Cn2cc(CCCn3cnc4c(N)ncnc43)nn2)[C@]2(C)[C@H](C)CC[C@]3(CCC(=O)[C@H]32)[C@@H](C)[C@@H]1O`, the Ratio was 0.05 in test [1], 0.23 in test [3], 0.17 in test [5] and 0.13 in test [6]. The figures for the MIC in test [2], in test [4] and in test [7] were over 32 mg/L, 8 mg/L (≈ 13.2 µM) and over 32 mg/L, respectively.
In the case of `C=C[C@]1(C)C[C@@H](OC(=O)Cn2cc(COCc3ccccc3)nn2)[C@]2(C)[C@H](C)CC[C@]3(CCC(=O)[C@H]32)[C@@H](C)[C@@H]1O`, the Ratio is 0.08 in test [1], 0.5 in test [3], 0.41 in test [5] and 0.3 in test [6]. Also, the MIC in test [2], in test [4] and in test [7] was over 32 mg/L each time.
As to `C=C[C@]1(C)C[C@@H](OC(=O)Cn2ccnn2)[C@]2(C)[C@H](C)CC[C@]3(CCC(=O)[C@H]32)[C@@H](C)[C@@H]1O`, the Ratio in test [1] was determined as 0.18; in test [3] it was 0.66; in test [5] it was 0.42; in test [6], 0.48. The minimum inhibitory concentration (MIC) in test [2] is over 32 mg/L; in test [4], 16 mg/L (≈ 37.2 µM); in test [7], over 32 mg/L.
`C=C[C@]1(C)C[C@@H](OC(=O)Cn2cc(-c3ccc(-n4cnc5c(N)ncnc54)cc3)nn2)[C@]2(C)[C@H](C)CC[C@]3(CCC(=O)[C@H]32)[C@@H](C)[C@@H]1O`: the Ratio is 0.08 in test [1], 0.4 in test [3], 0.22 in test [5] and 0.18 in test [6]. Moreover, the MIC in test [2], in test [4] and in test [7] was over 32 mg/L each time.
On to `C=C[C@]1(C)C[C@@H](OC(=O)Cn2cc(COCCn3cc(C)c(=O)[nH]c3=O)nn2)[C@]2(C)[C@H](C)CC[C@]3(CCC(=O)[C@H]32)[C@@H](C)[C@@H]1O`, for which the Ratio in test [1] amounted to 0.08; in test [3], 0.43; in test [5], 0.24; in test [6] it was 0.28. The minimum inhibitory concentration (MIC) was over 32 mg/L in test [2], at least 32 mg/L in test [4] and over 32 mg/L in test [7].
`C=C[C@]1(C)C[C@@H](OC(=O)Cn2nncc2CCCn2cnc3c(N)ncnc32)[C@]2(C)[C@H](C)CC[C@]3(CCC(=O)[C@H]32)[C@@H](C)[C@@H]1O`: the Ratio came to 0.04 in test [1], 0.19 in test [3], 0.16 in test [5] and 0.09 in test [6]. In addition, the MIC in test [2] is over 32 mg/L; in test [4], 16 mg/L (≈ 26.5 µM); in test [7] it was over 32 mg/L.
For `C=C[C@]1(C)C[C@@H](OC(=O)Cn2cc(-c3cccc(-n4cnc5c(N)ncnc54)c3)nn2)[C@]2(C)[C@H](C)CC[C@]3(CCC(=O)[C@H]32)[C@@H](C)[C@@H]1O`, the Ratio in test [1] came out at 0.06; in test [3], 0.1; in test [5], 0.07; in test [6], 0.06. For the same compound, the minimal inhibitory concentration (MIC) is over 32 mg/L in test [2], 1 mg/L (≈ 1.57 µM) in test [4] and 8 mg/L (≈ 12.5 µM) in test [7].
`C=C[C@]1(C)C[C@@H](OC(=O)Cn2cc(/C=C/Cn3cnc4c(N)ncnc43)nn2)[C@]2(C)[C@H](C)CC[C@]3(CCC(=O)[C@H]32)[C@@H](C)[C@@H]1O`: the Ratio in test [1] turned out to be 0.05; in test [3], 0.29; in test [5] it was 0.16; in test [6], 0.1. Moreover, the MIC is over 32 mg/L in test [2], 8 mg/L (≈ 13.3 µM) in test [4] and 16 mg/L (≈ 26.5 µM) in test [7].
`C=C[C@]1(C)C[C@@H](OC(=O)Cn2cc(/C=C/Cn3cc(C)c(=O)[nH]c3=O)nn2)[C@]2(C)[C@H](C)CC[C@]3(CCC(=O)[C@H]32)[C@@H](C)[C@@H]1O`: the Ratio in test [1] amounted to 0.06; in test [3], 0.39; in test [5], 0.21; in test [6], 0.18. Moreover, the minimum inhibitory concentration (MIC) in test [2] is over 32 mg/L; in test [4] it was at least 32 mg/L; in test [7] it was over 32 mg/L.
As for `C=C[C@]1(C)C[C@@H](OC(=O)CSCCN(CC)CC)[C@]2(C)[C@H](C)CC[C@]3(CCC(=O)[C@H]32)[C@@H](C)[C@@H]1O` [TIAMULIN], the Ratio amounted to 0.03 in test [1], 0.54 in test [3], 0.5 in test [5] and 0.07 in test [6]. The figures for the MIC in test [2], in test [4] and in test [7] were over 32 mg/L, 0.5 mg/L (≈ 1.01 µM) and over 32 mg/L, respectively.
As to `C=C[C@]1(C)C[C@@H](OC(=O)CSC(C)(C)CNC(=O)[C@H](N)C(C)C)[C@]2(C)[C@H](C)CC[C@]3(CCC(=O)[C@H]32)[C@@H](C)[C@@H]1O` [VALNEMULIN], the Ratio worked out at 0.04 in test [1], 0.15 in test [3], 0.16 in test [5] and 0.05 in test [6]. For the same compound, the MIC was 1 mg/L (≈ 1.77 µM) in test [2], under 0.125 mg/L in test [4] and 2 mg/L (≈ 3.54 µM) in test [7].
In the case of `C=C[C@]1(C)C[C@@H](OC(=O)Cn2cc(COCn3cc(C)c(=O)[nH]c3=O)nn2)[C@]2(C)[C@H](C)CC[C@]3(CCC(=O)[C@H]32)[C@@H](C)[C@@H]1O`, the Ratio in test [1] came out at 0.07; in test [3], 0.37; in test [5], 0.22; in test [6], 0.23. The MIC in test [2], in test [4] and in test [7] was over 32 mg/L in each case.
`C=C[C@]1(C)C[C@@H](OC(=O)Cn2cc(C[C@@H]3[C@H](O)[C@@H](CO)O[C@H]3n3ccc(=O)[nH]c3=O)nn2)[C@]2(C)[C@H](C)CC[C@]3(CCC(=O)[C@H]32)[C@@H](C)[C@@H]1O`: the Ratio in test [1] was found to be 0.09; in test [3], 0.46; in test [5], 0.26; in test [6], 0.31. Also, the MIC in test [2], in test [4] and in test [7] was over 32 mg/L each time.
On to `C=C[C@]1(C)C[C@@H](OC(=O)Cn2cc(COCn3cnc4c(N)ncnc43)nn2)[C@]2(C)[C@H](C)CC[C@]3(CCC(=O)[C@H]32)[C@@H](C)[C@@H]1O`, for which the Ratio is 0.06 in test [1], 0.37 in test [3], 0.22 in test [5] and 0.21 in test [6]. In addition, the MIC in test [2], in test [4] and in test [7] was over 32 mg/L in each case.
